In ChEMBL document CHEMBL1135354, “Synthesis and activity of a novel class of tribasic macrocyclic antibiotics: the triamilides” (2002):
Values after ≈ are worked out from the molar mass of the structure shown.

Columns and labels:
Assay type in all cases: functional
Pasteurella multocida [1] = test: Minimum inhibitory concentration required to inhibit growth of Pasteurella multocida in vitro by microdilution method.; conditions: Pasteurella multocida; read-out: MIC
Procedure, shortened: (§1)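 Broth microdilution per NCCLS; E. coli 51A0150 (poultry lung) and P. multocida 59A0067 (turkey). Overnight BHI plate colonies suspended in saline to OD625 0.09 (0.5 McFarland), diluted 1:100 in BHI broth; final ~5×10^5 cfu/mL against 2-fold serial dilutions in BHI broth.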

Pasteurella multocida [2] = test: Effective dose required to inhibit Pasteurella multocida infection model in mouse by subcutaneous administration; conditions: Pasteurella multocida, sc; read-out: ED50
Procedure, shortened: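 Mice infected intranasally with P. multocida (respiratory disease model); drug given subcutaneously 0.5 h post-infection at 5–80 mg/kg. ED50 derived from number of surviving mice 4 days after infection.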

Escherichia coli = test: In vitro minimum inhibitory concentration required to inhibit growth of Escherichia coli.; conditions: Escherichia coli; procedure, shortened: as §1

| Compound | MIC (Pasteurella multocida [1]) [mg/L] | MIC (Escherichia coli) [mg/L] | ED50 (Pasteurella multocida [2]) [mg/kg] |
| --- | --- | --- | --- |
| CC[C@H]1OC(=O)[C@H](C)[C@@H](O[C@H]2C[C@@](C)(OC)[C@](O)(CSCCO)[C@H](C)O2)[C@H](C)[C@@H](O[C@@H]2O[C@H](C)C[C@H](N(C)C)[C@H]2O)[C@](C)(O)C[C@@H](C)CN[C@H](C)[C@@H](O)[C@]1(C)O | 0.39 (≈ 0.473 µM) | 25 (≈ 30.3 µM) | > 40 |
| CCCCNC[C@]1(O)[C@H](C)O[C@@H](O[C@H]2[C@H](C)[C@@H](O[C@@H]3O[C@H](C)C[C@H](N(C)C)[C@H]3O)[C@](C)(O)C[C@@H](C)CN[C@H](C)[C@@H](O)[C@](C)(O)[C@@H](CC)OC(=O)[C@@H]2C)C[C@@]1(C)OC | 0.1 (≈ 0.122 µM) | 0.78 (≈ 0.951 µM) | 17 |
| CC[C@H]1OC(=O)[C@H](C)[C@@H](O[C@H]2C[C@@](C)(OC)[C@](O)(CNC3CC3)[C@H](C)O2)[C@H](C)[C@@H](O[C@@H]2O[C@H](C)C[C@H](N(C)C)[C@H]2O)[C@](C)(O)C[C@@H](C)CN[C@H](C)[C@@H](O)[C@]1(C)O | 0.1 (≈ 0.124 µM) | 0.78 (≈ 0.97 µM) | 15 |
| CC[C@H]1OC(=O)[C@H](C)[C@@H](O[C@H]2C[C@@](C)(OC)[C@](O)(CN)[C@H](C)O2)[C@H](C)[C@@H](O[C@@H]2O[C@H](C)C[C@H](N(C)C)[C@H]2O)[C@](C)(O)C[C@@H](C)CN[C@H](C)[C@@H](O)[C@]1(C)O | 0.39 (≈ 0.51 µM) | 6.25 (≈ 8.18 µM) | – |
| CC[C@H]1OC(=O)[C@H](C)[C@@H](O[C@H]2C[C@@](C)(OC)[C@@](O)(CN3CCCC3)[C@H](C)O2)[C@H](C)[C@@H](O[C@@H]2O[C@H](C)C[C@H](N(C)C)[C@H]2O)[C@](C)(O)C[C@@H](C)CN[C@H](C)[C@@H](O)[C@]1(C)O | 50 (≈ 61.1 µM) | 0.2 (≈ 0.244 µM) | 7.3 |
| CC[C@H]1OC(=O)[C@H](C)[C@@H](O[C@H]2C[C@@](C)(OC)[C@@](O)(CN)[C@H](C)O2)[C@H](C)[C@@H](O[C@@H]2O[C@H](C)C[C@H](N(C)C)[C@H]2O)[C@](C)(O)C[C@@H](C)CN[C@H](C)[C@@H](O)[C@]1(C)O | 0.39 (≈ 0.51 µM) | 6.25 (≈ 8.18 µM) | 30 |
| CC[C@H]1OC(=O)[C@H](C)[C@@H](O[C@H]2C[C@@](C)(OC)[C@@](O)(CNCC3CC3)[C@H](C)O2)[C@H](C)[C@@H](O[C@@H]2O[C@H](C)C[C@H](N(C)C)[C@H]2O)[C@](C)(O)C[C@@H](C)CN[C@H](C)[C@@H](O)[C@]1(C)O | 0.1 (≈ 0.122 µM) | 0.39 (≈ 0.477 µM) | 5.7 |
| CCCNC[C@@]1(O)[C@H](C)O[C@@H](O[C@H]2[C@H](C)[C@@H](O[C@@H]3O[C@H](C)C[C@H](N(C)C)[C@H]3O)[C@](C)(O)C[C@@H](C)CN[C@H](C)[C@@H](O)[C@](C)(O)[C@@H](CC)OC(=O)[C@@H]2C)C[C@@]1(C)OC | 0.1 (≈ 0.124 µM) | 0.39 (≈ 0.484 µM) | 12 |
| CC[C@H]1OC(=O)[C@H](C)[C@@H](O[C@H]2C[C@@](C)(OC)[C@@](O)(CN(C)CCO)[C@H](C)O2)[C@H](C)[C@@H](O[C@@H]2O[C@H](C)C[C@H](N(C)C)[C@H]2O)[C@](C)(O)C[C@@H](C)CN[C@H](C)[C@@H](O)[C@]1(C)O | 0.1 (≈ 0.122 µM) | 1.56 (≈ 1.9 µM) | 12 |
| CC[C@H]1OC(=O)[C@H](C)[C@@H](O[C@H]2C[C@@](C)(OC)[C@@](O)(CNC(C)(C)C)[C@H](C)O2)[C@H](C)[C@@H](O[C@@H]2O[C@H](C)C[C@H](N(C)C)[C@H]2O)[C@](C)(O)C[C@@H](C)CN[C@H](C)[C@@H](O)[C@]1(C)O | 0.1 (≈ 0.122 µM) | 0.39 (≈ 0.476 µM) | 14 |
| CC[C@H]1OC(=O)[C@H](C)[C@@H](O[C@H]2C[C@@](C)(OC)[C@@](O)(CN(C)C3CC3)[C@H](C)O2)[C@H](C)[C@@H](O[C@@H]2O[C@H](C)C[C@H](N(C)C)[C@H]2O)[C@](C)(O)C[C@@H](C)CN[C@H](C)[C@@H](O)[C@]1(C)O | 0.1 (≈ 0.122 µM) | 0.78 (≈ 0.953 µM) | 17 |
| CC[C@H]1OC(=O)[C@H](C)[C@@H](O[C@H]2C[C@@](C)(OC)[C@@](O)(CSCCO)[C@H](C)O2)[C@H](C)[C@@H](O[C@@H]2O[C@H](C)C[C@H](N(C)C)[C@H]2O)[C@](C)(O)C[C@@H](C)CN[C@H](C)[C@@H](O)[C@]1(C)O | 0.2 (≈ 0.242 µM) | 1.56 (≈ 1.89 µM) | 51 |
| CCCCCCNC[C@@]1(O)[C@H](C)O[C@@H](OC2[C@@H](C)C(=O)O[C@H](CC)[C@@](C)(O)[C@H](O)[C@@H](C)NC[C@H](C)C[C@@](C)(O)[C@H](O[C@@H]3O[C@H](C)C[C@H](N(C)C)[C@H]3O)[C@H]2C)C[C@@]1(C)OC (stereo partly drawn) | 0.2 (≈ 0.236 µM) | 0.78 (≈ 0.92 µM) | > 80 |
| CC[C@H]1OC(=O)[C@H](C)[C@@H](O[C@H]2C[C@@](C)(OC)[C@@](O)(Cn3ccnc3)[C@H](C)O2)[C@H](C)[C@@H](O[C@@H]2O[C@H](C)C[C@H](N(C)C)[C@H]2O)[C@](C)(O)C[C@@H](C)CN[C@H](C)[C@@H](O)[C@]1(C)O | 0.2 (≈ 0.245 µM) | 3.13 (≈ 3.84 µM) | 20 |
| CC[C@H]1OC(=O)[C@H](C)[C@@H](O[C@H]2C[C@@](C)(OC)[C@@](O)(CN(CCO)CCO)[C@H](C)O2)[C@H](C)[C@@H](O[C@@H]2O[C@H](C)C[C@H](N(C)C)[C@H]2O)[C@](C)(O)C[C@@H](C)CN[C@H](C)[C@@H](O)[C@]1(C)O | 3.13 (≈ 3.67 µM) | > 50 | – |

Continued, in another order:

| MIC (Pasteurella multocida [1]) [mg/L] | MIC (Escherichia coli) [mg/L] | Compound | ED50 (Pasteurella multocida [2]) [mg/kg] |
| --- | --- | --- | --- |
| 0.05 (≈ 0.0631 µM) | 0.39 (≈ 0.492 µM) | CC[C@H]1OC(=O)[C@H](C)[C@@H](O[C@H]2C[C@@](C)(OC)[C@](O)(CN(C)C)[C@H](C)O2)[C@H](C)[C@@H](O[C@@H]2O[C@H](C)C[C@H](N(C)C)[C@H]2O)[C@](C)(O)C[C@@H](C)CN[C@H](C)[C@@H](O)[C@]1(C)O | 5.9 |
| 0.05 (≈ 0.0611 µM) | 0.2 (≈ 0.244 µM) | CC[C@H]1OC(=O)[C@H](C)[C@@H](O[C@H]2C[C@@](C)(OC)[C@](O)(CN3CCCC3)[C@H](C)O2)[C@H](C)[C@@H](O[C@@H]2O[C@H](C)C[C@H](N(C)C)[C@H]2O)[C@](C)(O)C[C@@H](C)CN[C@H](C)[C@@H](O)[C@]1(C)O | < 10 |
| 0.05 (≈ 0.0601 µM) | 0.39 (≈ 0.469 µM) | CC[C@H]1OC(=O)[C@H](C)[C@@H](O[C@H]2C[C@@](C)(OC)[C@](O)(CN3CCCCC3)[C@H](C)O2)[C@H](C)[C@@H](O[C@@H]2O[C@H](C)C[C@H](N(C)C)[C@H]2O)[C@](C)(O)C[C@@H](C)CN[C@H](C)[C@@H](O)[C@]1(C)O | – |
| 0.05 (≈ 0.061 µM) | 0.39 (≈ 0.476 µM) | CC[C@H]1OC(=O)[C@H](C)[C@@H](O[C@H]2C[C@@](C)(OC)[C@](O)(CNC(C)(C)C)[C@H](C)O2)[C@H](C)[C@@H](O[C@@H]2O[C@H](C)C[C@H](N(C)C)[C@H]2O)[C@](C)(O)C[C@@H](C)CN[C@H](C)[C@@H](O)[C@]1(C)O | 9.6 |
| < 0.1 | 0.39 (≈ 0.492 µM) | CC[C@H]1OC(=O)[C@H](C)[C@@H](O[C@H]2C[C@@](C)(OC)[C@@](O)(CN(C)C)[C@H](C)O2)[C@H](C)[C@@H](O[C@@H]2O[C@H](C)C[C@H](N(C)C)[C@H]2O)[C@](C)(O)C[C@@H](C)CN[C@H](C)[C@@H](O)[C@]1(C)O | 9.9 |
| 0.05 (≈ 0.0622 µM) | 0.2 (≈ 0.249 µM) | CC[C@H]1OC(=O)[C@H](C)[C@@H](O[C@H]2C[C@@](C)(OC)[C@@](O)(CNC3CC3)[C@H](C)O2)[C@H](C)[C@@H](O[C@@H]2O[C@H](C)C[C@H](N(C)C)[C@H]2O)[C@](C)(O)C[C@@H](C)CN[C@H](C)[C@@H](O)[C@]1(C)O | 20 |
| < 0.1 | 0.78 (≈ 0.949 µM) | CC[C@H]1OC(=O)[C@H](C)[C@@H](O[C@H]2C[C@@](C)(OC)[C@@](O)(CNCCOC)[C@H](C)O2)[C@H](C)[C@@H](O[C@@H]2O[C@H](C)C[C@H](N(C)C)[C@H]2O)[C@](C)(O)C[C@@H](C)CN[C@H](C)[C@@H](O)[C@]1(C)O | 9.5 |
